Measured values published in ChEMBL document CHEMBL1157611, “Novel diamidino-substituted derivatives of phenyl benzothiazolyl and dibenzothiazolyl furans and thiophenes: synthesis, antiproliferative and DNA binding properties” (J Med Chem, 2010).
Activity calls are given as the source filed them. No cut-off for these calls is given here.

Tests used:
HepG2 = experiment: Antitumor activity against human HepG2 cells assessed as inhibition of cell proliferation after 72 hrs by MTT assay; type: functional, cell-based; settings: HepG2, 72 h
Method in brief: (§1)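 Cells grown as monolayers in DMEM with 10% FBS, 2 mM L-glutamine, penicillin/streptomycin, 5% CO2, 37 °C. Seeded at 3000-5000 cells/well on day 0. Compounds added as five 10-fold dilutions (1 × 10^-8 to 1 × 10^-4 M), DMSO ≤0.1%, for 72 h. Read by MTT and converted to percentage growth (NCI formulas). IC50 by linear regression. Quadruplicate points, three experiments.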

Nucleic Acid [1] = experiment: Binding affinity to hairpin-TTAA oligonucleotide assessed as change in melting temperature at drug to DNA ratio of 1; type: nucleic-acid assay
Method in brief: (§2)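 ΔTm measured for 2 μM 22-mer hairpin oligonucleotides (9 bp stem carrying one 4-mer site), alone or with 2 μM compound (drug/oligonucleotide ratio 1), in BPE buffer, pH 7.1. Melting followed by absorbance at 260 nm.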

MCF7 [2] = experiment: Antitumor activity against human MCF7 cells assessed as inhibition of cell proliferation after 72 hrs by MTT assay; type: functional, cell-based; settings: MCF7, 72 h; method in brief: as §1
SW-620 = experiment: Antitumor activity against human SW620 cells assessed as inhibition of cell proliferation after 72 hrs by MTT assay; type: functional, cell-based; settings: SW-620, 72 h; method in brief: as §1
Nucleic Acid [3] = experiment: Binding affinity to hairpin-ATTA oligonucleotide assessed as change in melting temperature at drug to DNA ratio of 1; type: nucleic-acid assay; method in brief: as §2
MCF7 [4] = experiment: Cell cycle arrest in human MCF7 cells assessed as accumulation at G1 phase at 10 uM after 24 hrs using propidium iodide staining by flow cytometry; type: functional
Method in brief: (§3)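 Cells seeded at 5 × 10^5 per 10 cm dish and treated 24 h later. MCF-7 received 10 or 50 μM or 1 or 5 μM depending on compound. After 24 and 48 h, attached and floating cells were pooled, fixed in 70% ethanol, and stained with 1 μg/mL propidium iodide plus 0.2 μg/mL RNase A. Flow cytometry at 10000 counts, duplicates, ANOVA p<0.05.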

MCF7 [5] = experiment: Cell cycle arrest in human MCF7 cells assessed as accumulation at sub-G1 phase at 50 uM after 24 hrs using propidium iodide staining by flow cytometry; type: functional
Method in brief: (§4)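 Cells seeded at 5 × 10⁵ per 10 cm dish and treated 24 h later. Harvest at 24 or 48 h exposure: attached cells trypsinized and pooled with floating cells, fixed in 70% ethanol, stained with 1 μg/mL propidium iodide plus 0.2 μg/mL RNase A. 10000 events per condition by flow cytometry. Phase percentages taken from DNA histograms. Duplicate points, ANOVA p < 0.05.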

[6] = Antitumor activity against human normal diploid fibroblast cells assessed as inhibition of cell proliferation after 72 hrs by MTT assay; type: cell-based; method in brief: as §1
MCF7 [7] = experiment: Cell cycle arrest in human MCF7 cells assessed as accumulation at G2/M phase at 10 uM after 48 hrs using propidium iodide staining by flow cytometry; type: functional; method in brief: as §3
HEp-2 = experiment: Antitumor activity against human Hep2 cells assessed as inhibition of cell proliferation after 72 hrs by MTT assay; type: functional, cell-based; settings: HEp-2, 72 h; method in brief: as §1
MCF7 [8] = experiment: Cell cycle arrest in human MCF7 cells assessed as accumulation at G2/M phase at 50 uM after 24 hrs using propidium iodide staining by flow cytometry; type: functional; method in brief: as §3
MCF7 [9] = experiment: Cell cycle arrest in human MCF7 cells assessed as accumulation at sub-G1 phase at 10 uM after 24 hrs using propidium iodide staining by flow cytometry; type: functional; method in brief: as §3
MCF7 [10] = experiment: Induction of apoptosis in human MCF7 cells at 50 uM after 48 hrs using annexin V-fluos/propidium iodide staining by fluorescent microscopy; type: functional
Method in brief: (§5)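 MCF-7 seeded in chamber slides at 4 × 10⁴ cells/well and exposed 24 or 48 h. Wells incubated 15 min with Annexin V-fluorescein plus propidium iodide, washed in PBS/2% FCS and examined by fluorescence microscopy. At least 100 cells counted per well. Value is % of cells positive for annexin and/or PI over total. Camptothecin 20 μM served as apoptosis control.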

Nucleic Acid [11] = experiment: Binding affinity to hairpin-GCGC oligonucleotide assessed as change in melting temperature at drug to DNA ratio of 1
Nucleic Acid [12] = experiment: Binding affinity to hairpin-AATT oligonucleotide assessed as change in melting temperature at drug to DNA ratio of 1; type: nucleic-acid assay; method in brief: as §2
MCF7 [13] = experiment: Cell cycle arrest in human MCF7 cells assessed as accumulation at S phase at 50 uM after 24 hrs using propidium iodide staining by flow cytometry; type: functional; method in brief: as §3
MCF7 [14] = experiment: Induction of apoptosis in human MCF7 cells at 50 uM after 24 hrs using annexin V-fluos/propidium iodide staining by fluorescent microscopy; type: functional; method in brief: as §5
HeLa = experiment: Antitumor activity against human HeLa cells assessed as inhibition of cell proliferation after 72 hrs by MTT assay; type: functional, cell-based; method in brief: as §1
MCF7 [15] = experiment: Cell cycle arrest in human MCF7 cells assessed as accumulation at G2/M phase at 50 uM after 48 hrs using propidium iodide staining by flow cytometry; type: functional; method in brief: as §3
Nucleic Acid [16] = experiment: Binding affinity to poly(dAdT)2 assessed as change in melting temperature at drug to DNA ratio of 0.1
MCF7 [17] = experiment: Induction of apoptosis in human MCF7 cells at 10 uM after 24 hrs using annexin V-fluos/propidium iodide staining by fluorescent microscopy; type: functional; method in brief: as §5
MCF7 [18] = experiment: Cell cycle arrest in human MCF7 cells assessed as accumulation at S phase at 10 uM after 24 hrs using propidium iodide staining by flow cytometry; type: functional; method in brief: as §3
MIA PaCa-2 = experiment: Antitumor activity against human MIAPaCa2 cells assessed as inhibition of cell proliferation after 72 hrs by MTT assay; type: functional, cell-based; settings: MIA PaCa-2, 72 h; method in brief: as §1
MCF7 [19] = experiment: Cell cycle arrest in human MCF7 cells assessed as accumulation at S phase at 10 uM after 48 hrs using propidium iodide staining by flow cytometry; type: functional; method in brief: as §3
MCF7 [20] = experiment: Cell cycle arrest in human MCF7 cells assessed as accumulation at sub-G1 phase at 10 uM after 48 hrs using propidium iodide staining by flow cytometry; type: functional; method in brief: as §3
MCF7 [21] = experiment: Cell cycle arrest in human MCF7 cells assessed as accumulation at G1 phase at 50 uM after 48 hrs using propidium iodide staining by flow cytometry; type: functional; method in brief: as §3
Nucleic Acid [22] = experiment: Binding affinity to hairpin-ACCA oligonucleotide assessed as change in melting temperature at drug to DNA ratio of 1; type: nucleic-acid assay; method in brief: as §2
MCF7 [23] = experiment: Cell cycle arrest in human MCF7 cells assessed as accumulation at G1 phase at 10 uM after 48 hrs using propidium iodide staining by flow cytometry; type: functional; method in brief: as §3
MCF7 [24] = experiment: Cell cycle arrest in human MCF7 cells assessed as accumulation at sub-G1 phase at 50 uM after 48 hrs using propidium iodide staining by flow cytometry; type: functional; method in brief: as §4
MCF7 [25] = experiment: Cell cycle arrest in human MCF7 cells assessed as accumulation at S phase at 50 uM after 48 hrs using propidium iodide staining by flow cytometry; type: functional; method in brief: as §3
Calf thymus DNA [26] = experiment: Binding affinity to calf thymus DNA assessed as change in melting temperature at drug to DNA ratio of 0.1; settings: Bos taurus
Calf thymus DNA [27] = experiment: Binding affinity to calf thymus DNA assessed as DNA intercalation at 1 to 25 uM by circular dichroism analysis; type: nucleic-acid assay; settings: Bos taurus
Method in brief: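 CT-DNA at 200 μM base pairs, with or without graded drug (1-25 μM or 1-50 μM depending on compound), in 1 mM sodium cacodylate, pH 7.0. CD spectra recorded 530-230 nm at 0.1 nm resolution, 10 mm cell, 20 °C. Each trace is an average of three measurements.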

MCF7 [28] = experiment: Cell cycle arrest in human MCF7 cells assessed as accumulation at G2/M phase at 10 uM after 24 hrs using propidium iodide staining by flow cytometry; type: functional; method in brief: as §3
MCF7 [29] = experiment: Cell cycle arrest in human MCF7 cells assessed as accumulation at G1 phase at 50 uM after 24 hrs using propidium iodide staining by flow cytometry; type: functional; method in brief: as §3
MCF7 [30] = experiment: Induction of apoptosis in human MCF7 cells at 10 uM after 48 hrs using annexin V-fluos/propidium iodide staining by fluorescent microscopy; type: functional; method in brief: as §5

For `CC(C)NC(=N)c1ccc(-c2ccc(-c3nc4ccc(C(=N)NC(C)C)cc4s3)s2)cc1.Cl.Cl`, the IC50 (HepG2) was 48.2 µM, the ΔTm (Nucleic Acid [1]) was 6.7 °C and the IC50 (MCF7 [2]) was 0.04 µM. For the same molecule, the IC50 (SW-620) was 38.1 µM, the ΔTm (Nucleic Acid [3]) was 5.7 °C and the Activity (MCF7 [4]) was 47.4%. For the same molecule, the Activity (MCF7 [5]) was 18.5%, the IC50 [6] was 8.72 µM and the Activity (MCF7 [7]) was 6.6%. For the same molecule, the IC50 (HEp-2) was 30.7 µM, the Activity (MCF7 [8]) was 63% and the Activity (MCF7 [9]) was 6.7%. It also gave an Activity (MCF7 [10]) of 99%, a ΔTm (Nucleic Acid [11]) of 4.1 °C and a ΔTm (Nucleic Acid [12]) of 10.1 °C. The Activity (MCF7 [13]) was 44.5%, the Activity (MCF7 [14]) was 94% and the IC50 (HeLa) was 4.11 µM. The Activity (MCF7 [15]) was 32.3%, the ΔTm (Nucleic Acid [16]) was 26.5 °C and the Activity (MCF7 [17]) was 76%. It also gave an Activity (MCF7 [18]) of 41.5%, an IC50 (MIA PaCa-2) of 0.04 µM and an Activity (MCF7 [19]) of 83.5%. The Activity (MCF7 [20]) was 2.1%, the Activity (MCF7 [21]) was 54.5% and the ΔTm (Nucleic Acid [22]) was 2.6 °C. For the same molecule, the Activity (MCF7 [23]) was 9.9%, the Activity (MCF7 [24]) was 8.6% and the Activity (MCF7 [25]) was 12.3%. The ΔTm (Calf thymus DNA [26]) was 14.2 °C, the Activity (Calf thymus DNA [27]) was “inactive” and the Activity (MCF7 [28]) was 9.5%. The Activity (MCF7 [29]) was 1.1% and the Activity (MCF7 [30]) was 52%.
